Measurements reported in publication PMC8112392 (Science signaling, 2021).
Entries after “also recorded” stand apart in the source; their conditions may differ. Where two headings read alike, the source gives them in different places.

Legend:
[1] = system: Tlp10^LBD; assay: Glycan and small molecule array binding of purified Tlp10 LBD; parameters: species or system C. jejuni; details: for array: binding to Tlp10^LBD on glycan / small molecule array; for interaction of Tlp10^LBD with complex glycans: glycan array
[2] = molecular target: T1, Tlp10^LBD wild type (Campylobacter jejuni, UniProt Q0PCA6); assay: biochemical; format: binding; details: for SPR: binding to Tlp10^LBD by SPR; for Kd: SPR, n = 3
[3] = molecular target: Tlp10^LBD Y70A (Campylobacter jejuni, UniProt Q0PCA6, Y70A); assay: biochemical; format: binding, C. jejuni
[4] = molecular target: Tlp10^LBD N115A (Campylobacter jejuni, UniProt Q0PCA6, N115A); assay: biochemical; format: binding, C. jejuni
[5] = molecular target: Tlp10^LBD N120A (Campylobacter jejuni, UniProt Q0PCA6, N120A); assay: biochemical; format: binding, C. jejuni
[6] = molecular target: Tlp10^LBD H193A (Campylobacter jejuni, UniProt Q0PCA6, H193A); assay: biochemical; format: binding, C. jejuni
[7] = system: C. jejuni 11168-O; format: cell-based; details: nutrient-depleted chemotaxis assay, 2 mM ligand
[8] = system: C. jejuni 11168-O; assay: μ-Slide chemotaxis cell enumeration assay; format: cell-based; details: 10 mM chemoeffector
Outline: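 Wild-type, Δtlp10LBD and complemented strains are harvested from MHA plates into PBS, adjusted to OD600 1 and mixed 1:1 (vol:vol) with 1% LMT. The opposite μ-Slide reservoir holds chemoeffector (final 10 mM) in LMT (final 0.35%). Slides are incubated 3 h at 42°C, microaerobic. Cells in the chemoeffector reservoir are enumerated by viable count. Three biological repeats are run, each in triplicate.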

[9] = molecular target: T1, Tlp10^LBD wild type; format: binding; details: competition SPR, compounds at 10x KD
[10] = system: C. jejuni 11168-O adherence to Caco-2, HCT116 and HCT116MUC1 cells; assay: Adherence of C. jejuni to cultured human cells with glycan competition; format: cell-based; details: 11168-O wild-type and Δtlp10^LBDc strains, 5 mM glycan
[11] = system: C. jejuni 11168-O; assay: μ-Slide chemotactic cell migration visualisation; format: cell-based; details: time-lapse imaging, 10 mM ligand
Outline: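 Wild-type, Δtlp10 and complemented C. jejuni 11168-O cells are FITC-labelled. In a μ-Slide, the left reservoir holds bacterial suspension, and the right reservoir and transition zone hold PBS. Once cells near the transition zone, isoleucine or arginine is added to the right reservoir (final 10 mM). In the sequential test, arginine is added at 20 sec after partial migration toward isoleucine. Migration is recorded by time-lapse video at 40× magnification.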

[12] = system: C. jejuni 11168-O; assay: Biofilm assay; format: cell-based; details: 10 mM galactose
[13] = read-out: KD Tlp10^LBD Wild-type, Table 2, mean ± s.d.
[14] = read-out: KD Tlp10^LBD Y70A, SPR, mean ± s.d., n = 3
[15] = read-out: KD Tlp10^LBD N115A, SPR, mean ± s.d., n = 3
[16] = read-out: KD Tlp10^LBD N120A, SPR, mean ± s.d., n = 3
[17] = read-out: KD Tlp10^LBD H193A, SPR, mean ± s.d., n = 3
[18] = KD Tlp10^LBD Wild-type, Table 2, mean ± s.d.
[19] = KD, wild-type Tlp10^LBD, mean ± SD

Row | Molecule | array [1] | SPR [2] | migration of Δtlp10^LBD strain towards ligand compared to wild-type [7] | migration of Δtlp10^LBD cells toward ligand compared with wild-type [8] | ligand-binding site on Tlp10^LBD [9] | Kd [2, 18] | Kd [2, 19] | Kd [3] | Kd [4] | Kd [5] | Kd [6] | Tlp10-mediated chemotactic response type [7] | also measured
1 | rhamnose | + | + | not significantly affected | No significant differences | site B |  |  |  |  |  |  |  | Kd [2, 13]: 11.1 ± 2 µM; Kd [3, 14]: 8.2 ± 3 µM; Kd [4, 15]: 18.2 ± 1.9 µM; Kd [5, 16]: 17.9 ± 3.7 µM; Kd [6, 17]: 9.8 ± 0.95 µM
2 | CC(=O)N[C@H]1[C@H]([C@H](O)[C@H](O)CO)OC(O)(C(=O)O)C[C@@H]1O (stereo partly shown) [sialic acid] | + | + |  | No significant differences | site B | 29.3 ± 6.9 µM | 29.3 ± 6.9 µM | 24.1 ± 7 µM | 34.9 ± 13 µM | 37.1 ± 6 µM | 20.4 ± 9 µM |  | 
3 | O=C(O)CC(O)C(=O)O (stereo not shown) [malate] |  | + |  |  | site B | 168 ± 19 µM | 168 ± 19 µM | 184 ± 14 µM | 176 ± 10 µM | 215 ± 31 µM | 161 ± 23 µM | attractants | 
4 | O=C(O)CCC(=O)C(=O)O [α-ketoglutarate] |  | + | not significantly affected |  | site A |  |  |  |  |  |  |  | Kd ([2]; wild-type Tlp10^LBD, mean ± SD): 403 ± 13 µM; Kd [2, 13]: 403 ± 13 µM; Kd [3, 14]: 385 ± 40 µM; Kd [4, 15]: 630 ± 27 µM; Kd [5, 16]: 580 ± 43 µM; Kd [6, 17]: 370 ± 63 µM
5 | Cc1ncc(C[n+]2csc(CCO)c2C)c(N)n1 [thiamine] | + | + | increase in migration |  | both site A and site B with a preference for site B | 59.4 ± 13 µM | 59.4 ± 13 µM | 62 ± 17 µM | 49.2 ± 10 µM | 58.3 ± 9 µM | 50.6 ± 6 µM | repellent response | 
6 | OC[C@H]1OC(O)[C@@H](O)[C@@H](O)[C@@H]1O (stereo partly shown) [mannose] | + | + |  | decreased | site B | 39.6 ± 9 µM | 39.6 ± 9 µM | 43.3 ± 3 µM | 52.1 ± 10 µM | 46.4 ± 12 µM | 32.1 ± 12 µM | attractants | Tlp10-mediated chemotactic response type [8]: attractant response
7 | Fucα1–2Galβ1–3GalNAcβ1–4(Neu5Acα2–3) Galβ1–4Glc [human ganglioside GM1] |  |  |  |  |  |  |  |  |  |  |  |  | interaction of Tlp10^LBD with complex glycans [1]: interacted
8 | C[C@H](O)[C@@H](O)[C@@H](O)[C@H](O)C=O [fucose] | + | + |  | decreased | site B | 30 ± 4.1 µM | 30 ± 4.1 µM | 34 ± 7 µM | 22 ± 2 µM | 19.2 ± 4 µM | 28 ± 3 µM | attractants | Tlp10-mediated chemotactic response type [8]: attractant response; effect on adherence to all cell lines tested [10]: suppressed the adherence; also recorded: less effective than that by galactose
9 | N[C@@H](CC(=O)O)C(=O)O [aspartate] | + | + |  |  | both site A and site B with a preference for site B | 32.3 ± 10 µM | 32.3 ± 10 µM | 38.9 ± 11 µM | 29.5 ± 8 µM | 48 ± 7 µM | 30.9 ± 9 µM | attractants | 
10 | N=C(N)NCCC[C@H](N)C(=O)O [arginine] | + | + | increase in migration |  | site A | 27.9 ± 3 µM | 27.9 ± 3 µM | 19.1 ± 12 µM | 41.9 ± 12 µM | 50.1 ± 8 µM | 29 ± 8 µM | repellent response | Tlp10-mediated chemotactic response type [11]: chemorepellent response
11 | O=C[C@H](O)[C@@H](O)[C@@H](O)[C@H](O)CO [galactose] | + | + | One-log increase in migration | increased | site B |  |  |  |  |  |  | repellent | Tlp10-mediated chemotactic response type [8]: repellent response; reduction of biofilm formation compared to untreated cells ([12]; wild-type C. jejuni 11168-O): up to 46%; change in biofilm formation ([12]; Δtlp10^LBD mutant): no significant change; effect on adherence to all cell lines tested [10]: suppressed the adherence
12 | fumarate | + | + |  |  | site A |  |  |  |  |  |  | attractants | Kd ([2]; wild-type Tlp10^LBD, mean ± SD): 282 ± 68 µM; Kd [2, 13]: 282 ± 68 µM; Kd [3, 14]: 185 ± 25 µM; Kd [4, 15]: 242 ± 30 µM; Kd [5, 16]: 317 ± 34 µM; Kd [6, 17]: 213 ± 59 µM
13 | CC(=O)N[C@@H](C=O)[C@@H](O[C@@H]1O[C@H](CO)[C@H](O)[C@H](O)[C@H]1O)[C@H](O[C@@H]1O[C@@H](C)[C@@H](O)[C@@H](O)[C@@H]1O)[C@H](O)CO [Lewis^a antigen] |  |  |  |  |  |  |  |  |  |  |  |  | interaction of Tlp10^LBD with complex glycans [1]: interacted
14 | c1ncc2nc[nH]c2n1 [purine] | + | + | not significantly affected |  | site A | 21 ± 6 µM | 21 ± 6 µM | 16 ± 1 µM | 29 ± 8 µM | 34 ± 3 µM | 19 ± 2 µM |  | 
15 | CC[C@H](C)[C@H](N)C(=O)O [isoleucine] | + | + |  |  | site A | 37.9 ± 7 µM | 37.9 ± 7 µM | 28.1 ± 6 µM | 48.1 ± 5 µM | 51.2 ± 1.2 µM | 30.8 ± 7 µM | attractants | Tlp10-mediated chemotactic response type [11]: chemoattractant response
